A selection: hits, their analogues and other compounds. The true share with any hit is near 5.8%.
Cl transport mod: modulates chloride dependent transport by human KCC2 | Q9H2X9 | KCC2 cells, thallium flux FluoZin-2 fluorescence | B-score of Tl+ flux slope (higher = more flux/activation; lower = inhibition) at 10 µM | hit rate 2.2% among 190,000 | AID 1456;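 active = thallium flux slope and its plate-corrected score both differing from the plate sample mean at a set confidence after two filtering rounds, in either direction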;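 also: slope of fluorescence scaled to starting intensity during 10 to 20 s after thallium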
Target sequence (Q9H2X9 whole entry, looked up): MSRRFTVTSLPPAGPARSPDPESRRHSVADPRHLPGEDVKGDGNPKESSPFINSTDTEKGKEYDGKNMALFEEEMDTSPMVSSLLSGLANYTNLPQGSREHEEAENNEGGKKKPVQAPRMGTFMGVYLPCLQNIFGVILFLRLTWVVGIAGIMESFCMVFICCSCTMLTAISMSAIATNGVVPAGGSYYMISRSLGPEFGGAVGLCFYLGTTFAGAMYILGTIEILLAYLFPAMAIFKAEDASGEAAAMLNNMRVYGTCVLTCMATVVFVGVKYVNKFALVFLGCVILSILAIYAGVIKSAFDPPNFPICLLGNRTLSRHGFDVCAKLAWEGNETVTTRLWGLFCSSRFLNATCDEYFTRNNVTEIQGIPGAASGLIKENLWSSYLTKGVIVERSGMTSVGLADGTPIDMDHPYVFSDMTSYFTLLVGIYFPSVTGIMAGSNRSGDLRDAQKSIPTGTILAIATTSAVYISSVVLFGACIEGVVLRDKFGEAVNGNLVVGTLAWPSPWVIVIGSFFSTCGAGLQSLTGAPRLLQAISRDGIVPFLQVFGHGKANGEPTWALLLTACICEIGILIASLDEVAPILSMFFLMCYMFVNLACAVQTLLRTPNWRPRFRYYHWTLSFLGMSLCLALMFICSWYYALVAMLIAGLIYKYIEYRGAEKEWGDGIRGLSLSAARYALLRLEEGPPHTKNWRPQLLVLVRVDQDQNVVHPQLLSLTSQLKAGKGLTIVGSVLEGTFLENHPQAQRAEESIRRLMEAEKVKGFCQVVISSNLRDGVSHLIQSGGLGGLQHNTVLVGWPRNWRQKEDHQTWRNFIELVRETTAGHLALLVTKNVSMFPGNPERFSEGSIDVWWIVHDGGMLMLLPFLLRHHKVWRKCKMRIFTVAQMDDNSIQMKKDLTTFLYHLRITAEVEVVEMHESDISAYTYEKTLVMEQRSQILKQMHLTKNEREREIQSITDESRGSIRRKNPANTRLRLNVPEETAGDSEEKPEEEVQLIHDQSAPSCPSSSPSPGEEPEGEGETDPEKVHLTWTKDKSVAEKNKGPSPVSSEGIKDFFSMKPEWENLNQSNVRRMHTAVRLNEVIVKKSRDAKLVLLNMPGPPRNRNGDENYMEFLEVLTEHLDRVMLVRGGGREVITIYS
WT yeast gro inh: growth inhibition of WT yeast, mitochondrial fusion screen. mitochondrial fusion phenotypic screen, WT strain. hit rate 2.1% among 190,000. AID 1362. inhibition, % at 10 µM; in the data active = inhibition above about 58%; tested in S. cerevisiae
14-3-3 Bad inh: disrupts binding of bovine 14-3-3 zeta to phospho-Bad peptide; P63103; TR-FRET 14-3-3zeta/Dy647-pBad peptide displacement, 1 h; inhibition, % at 21.7 µM; hit rate 0.71% among 220,000; AID 781;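 active = inhibition above about 70%, limit read from the data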;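 also: 0% = full 14-3-3 plus peptide FRET controls and 100% = background without 14-3-3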
ROMK mod: human ROMK K+ channel modulation, primary screen | P48048 | Tet-inducible ROMK, thallium flux fluorescence; actives lie on both sides | B-score at 10 µM | hit rate 2% among 130,000 | AID 1918;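 active = signal ratio slope over the read window, or its plate-corrected B-score, at least 3 SD from the plate mean, either direction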;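 also: B-score of the F/F0 ratio slope over 7 to 12 s after thallium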
NCF1 inh: inhibitors of human p47phox binding | hit rate 0.53% among 220,000 | inhibition, % at 24.7 µM | AID 1274 | p47phox/p22phox peptide binding, fluorescence polarization, 2 h;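 active = inhibition above about 30%, limit read from the data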;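 also: 0% = p47phox with labelled peptide and 100% = labelled peptide alone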
RBBP9 inh: human RBBP9 hydrolase inhibition; recombinant RBBP9, FP-Rh probe fluorescence polarization; inhibition, % at 7.94 µM; O75884; AID 1515; hit rate 0.2% among 220,000;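 active = inhibition above the campaign mean of all tested compounds plus 3 SD, cut at about 14% in these data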;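 also: plate controls were DMSO wells with RBBP9 for no effect and wells lacking RBBP9 protein for full effect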
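Measured by – fluorescence polarization · Test system – RBBP9 protein · Input – 2.5 µM RBBP9 dispensing solution, before mixing · Measure – percent inhibition from mP, scaled between DMSO and no-protein wells · Benchmarks – DMSO-treated enzyme wells and wells lacking RBBP9 · Times – preincubation 30 min plus labeling 45 min at 25 °C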
KCC2 secondary: confirmation of human KCC2 transport modulators; shares compounds with Cl transport mod; HEK293-KCC2, thallium flux, FluoZin2 fluorescence; stronger effect = higher value; AID 1713; hit rate 15% among 3,700; normalised thallium flux (F/F0 slope) at 10 µM;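 active = thallium flux slope above the same plate's solvent-only control mean plus 3 SD; inconclusive = the two replicate wells disagree; inactive = no significant difference from solvent-only control wells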
KCC2 bumet counter: thallium flux despite bumetanide block in KCC2 cells, secondary assay 3; shares compounds with Cl transport mod; HEK293-KCC2 + bumetanide/ouabain, thallium flux FluoZin2; stronger effect = higher value; normalized thallium flux at 10 µM; hit rate 49% among 3,700;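 active = thallium entry rate above the same plate's blocked-transporter control wells by more than 3 SD; inconclusive = the two repeat wells disagree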;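 also: raw slope of fluorescence over initial fluorescence between 10 and 20 s after thallium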
KCC2 sec2: confirmation of human KCC2 transport modulators | shares compounds with Cl transport mod | HEK293-KCC2, thallium flux FluoZin2 fluorescence; actives lie on both sides; F/F0 rise rate, 10–20 s post-thallium | normalized thallium flux at 10 µM | hit rate 23% among 3,700;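 active = thallium flux slope more than 3 SD above or below the plate's solvent-only control mean, mostly below; inconclusive = the two repeat wells disagreed; inactive = no significant shift from solvent-only controls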;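 also: raw slope with 0.1% DMSO as baseline and bumetanide as block control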
HEK293 Tl flux: parental HEK flux effect, counter-screen. shares compounds with Cl transport mod. HEK293 parental cells, thallium flux FluoZin2, ouabain; baseline-ratio fluorescence slope, 10–20 s after thallium. thallium flux rate (normalised fluorescence) at 10 µM. hit rate 46% among 3,700. AID 1716;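 active = thallium flux rate significantly above the same plate's solvent-only control wells, beyond their mean plus 3 SD; inconclusive = the two replicate wells gave conflicting results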
KCC2 ouabain: confirmation of human KCC2 modulators with ouabain. shares compounds with Cl transport mod. HEK293-KCC2, thallium flux FluoZin2 fluorescence; bidirectional: low = inhibitor, high = activator. raw Tl+ flux slope (below DMSO = inhibition, above = activation) at 10 µM. hit rate 48% among 3,700. AID 1717;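 active = thallium flux slope beyond 3 SD from same-plate DMSO control mean in most replicates, usually higher, sometimes lower; inconclusive = repeat tests gave conflicting results; inactive = no significant difference from controls in most replicates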;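 also: slope of initial-normalized fluorescence between seconds 10 and 20 after thallium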
HEK counter2: acts in parental HEK cells, second KCC2 counter-screen | shares compounds with Cl transport mod | HEK293 parental, thallium flux FluoZin-2 fluorescence slope | thallium flux slope at 10 µM | hit rate 33% among 3,700;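 active = thallium flux slope above the same plate's solvent-control mean plus 3 SD in both duplicate wells; inconclusive = duplicate wells that disagreed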;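 also: run without ouabain in cells lacking the KCC2 cotransporter; slope of fluorescence scaled to its starting value between 10 and 20 s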
Numbers without * were called inactive; ? = inconclusive; . = no result given.

SMILES	Cl transport mod	WT yeast gro inh	14-3-3 Bad inh	ROMK mod	NCF1 inh	RBBP9 inh	KCC2 secondary	KCC2 bumet counter	KCC2 sec2	HEK293 Tl flux	KCC2 ouabain	HEK counter2
CC(OC(=O)c1ccccc1NCc1ccco1)C(=O)Nc1ncc(Cl)cc1Cl (stereo unspecified)	-3*	11	9	.	-1	-6	0.0089	0.0058	0.03	0.0064	?	?
CC1Cc2ccccc2N1C(=O)Cn1cnc2ccccc21 (stereo unspecified)	-1.2	-3	-1	-0.2	7	0	.	.	.	.	.	.
O=C(COc1nsnc1N1CCOCC1)N/N=C/c1ccccc1O	0.38	-12	0	-0.4	-15	-9	.	.	.	.	.	.
CCOC(=O)c1c(CN2CCCCC2)oc2ccc(O)cc12	.	-24	-3	.	-5	-10	.	.	.	.	.	.
O=C(N/N=C/C(Br)=C/c1ccccc1)c1n[nH]c2c1CCC2	.	50	-1	1.9	-30	-10	0.0077	0.0066	0.028	0.007	?	0.0099
CCC(C)N(C(=O)COc1ccc(NC(C)=O)cc1)C1CCS(=O)(=O)C1 (stereo unspecified)	-0.13	-3	-2	0.65	-4	-5	.	.	.	.	.	.
Cc1ccc(S(=O)(=O)N(CCC(=O)O)Cc2ccc(Cl)cc2)cc1	.	11	3	-0.28	0	-7	0.0059	0.0067*	0.022*	0.0072	0.013*	0.011
O=C(Nc1nnc(-c2ccco2)o1)c1ccc(Cl)cc1	29*	65*	12	-0.26	.	8	0.032*	0.069*	?	0.031*	0.06*	0.017*
Cc1cc(NC(=O)CS(=O)(=O)c2cn(Cc3ccccc3Cl)c3ccccc23)no1	-2.9*	25	5	.	-13	2	0.0063	0.004	?	0.006*	0.015*	?
CCOC(=O)c1c(C)oc2c1c1c(c3ccccc32)OCN(Cc2cccnc2)C1	.	-1	0	.	5	0	.	.	.	.	.	.
COCCNC(=O)C(c1ccc(O)cc1)N(C(=O)CCC(=O)Nc1nccs1)c1cccc(C)c1 (stereo unspecified)	1.1	-1	-6	0.55	-9	-4	.	.	.	.	.	.
O=C(C1CCN(S(=O)(=O)c2cccs2)CC1)N1CCc2ccccc2C1	-4.1*	-1	-19	.	-3	-12	0.0057	0.0046	0.024*	0.0073	0.018*	0.0099
CN(c1ccccc1)S(=O)(=O)c1cccc(NC(=O)CCN2C(=O)C3CCCCC3C2=O)c1 (stereo unspecified)	-1.3	-13	-5	0.66	2	-5	.	.	.	.	.	.
CN(CCO)CCC(=O)NC1(C)CS(=O)(=O)CC1S(=O)(=O)O (stereo unspecified)	1.1	.	11	.	1	0	.	.	.	.	.	.
COCCNC(=O)COc1ccc(C)cc1C	-4.4*	4	12	-0.072	-16	-8	0.009	0.0067	0.03	0.0075	0.02	?
Cc1ccc(S(=O)(=O)N2CN(Cc3ccco3)c3nc4ccccc4nc32)cc1	1.5	3	6	.	-17	-1	.	.	.	.	.	.
Cc1cccc(C)c1NC(=S)N(C)CCc1ccccn1	0.47	9	-4	.	-24	-6	.	.	.	.	.	.
CC(=O)c1c(C)cc(C)c(CSc2nnc(-c3ccco3)o2)c1C	6*	-11	4	.	-59	-6	0.0058	0.0041	?	?	0.018	0.0097
O=C(CSc1nnnn1-c1ccccc1)CSc1nnnn1-c1ccccc1	.	8	14	.	-11	-4	0.0071	0.0046	0.028	?	0.026*	0.0098
COC(=O)c1ccccc1NC(=O)CSc1ccc(C)cc1	-4.3*	20	-8	-1.2	-11	-2	0.0083	?	0.033	0.0063	0.02	0.01
Cc1nc2cc(C(=O)OCC(=O)NC3CCS(=O)(=O)C3)ccc2n1-c1ccccc1 (stereo unspecified)	.	-11	-7	-0.057	-7	0	.	.	.	.	.	.
CC(C)Cn1c(=S)[nH]c2cc(Cl)ccc21	92*	28	-4	.	-12	1	?	0.097*	?	0.083*	0.078*	0.063*
COCCn1c(SCC(=O)Nc2cccc(S(N)(=O)=O)c2)nc2cc(Cl)ccc2c1=O	1.3	-2	-3	-0.052	0	-3	.	.	.	.	.	.
CCN(CC)S(=O)(=O)c1cc(NC(=O)CN2C(=O)NC3(CCCc4ccccc43)C2=O)ccc1C (stereo unspecified)	-1.5	-6	6	0.089	-17	-8	.	.	.	.	.	.
Cc1ccc2[nH]c3c(N4CCN(Cc5ccccc5)CC4)ncnc3c2c1	.	25	-3	-0.65	-28	-6	0.0064	0.005	0.022*	0.0076	?	0.011
SMILES	Cl transport mod	WT yeast gro inh	14-3-3 Bad inh	ROMK mod	NCF1 inh	RBBP9 inh	KCC2 secondary	KCC2 bumet counter	KCC2 sec2	HEK293 Tl flux	KCC2 ouabain	HEK counter2
CC(/C=C1\SC(=S)N(C(C(=O)O)C(C)C)C1=O)=C\c1ccccc1 (stereo unspecified)	-3.3*	-15	5	0.019	-10	1	0.0057	0.0047	0.025*	0.0068	?	0.011
CCOC(=O)CNC(=S)n1cnc(N)n1	0.4	16	-2	1.9	-12	-2	.	.	.	.	.	.
OC(CN1CCOCC1)c1ccc(F)cc1 (stereo unspecified)	-0.4	7	27	-0.09	-3	-2	.	.	.	.	.	.
COc1ccc(-c2nnc(SCc3ncc(-c4ccccc4)o3)o2)cc1	-3*	7	8	0.2	-1	2	0.0068	0.0047	?	0.0066	0.018	0.01
C/C(=N\Nc1ccccn1)c1ccc(N2CCOCC2)cc1	-0.39	2	-8	0.34	-2	8	.	.	.	.	.	.
COc1ccc(C(=O)NNC(=S)NC(=O)C(C)(C)C)cc1	24*	48	-19	-0.23	-6	-1	0.024*	0.036*	?	0.043*	0.042*	0.014*
COc1ccc(CNC(=O)C2CCCN2)cc1OC (stereo unspecified)	0.41	4	25	-0.11	0	-3	.	.	.	.	.	.
COc1ccc(-n2cnnc2SCC(=O)Nc2cccnc2Cl)cc1	0.027	10	-1	0.051	3	-3	.	.	.	.	.	.
CC(/C=C1\SC(=S)N(CCCC(=O)Nc2ccc(C(=O)O)c(O)c2)C1=O)=C\c1ccccc1	-4.7*	2	50	.	-77	-18	0.0061	0.0043	0.026	0.0068	0.014*	0.0095
